TNAP inh noacc: inhibitors of human TNAP without phosphate acceptor; inhibition, % at 20 µM; purified TNAP, CDP-star luminescence, 30 min; P05186; AID 1012; 200,000 compounds, 0.26% hits;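 active means tissue-nonspecific alkaline phosphatase inhibition above about 50% at 20 µM in the single-dose screen, limit read from the data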
Target sequence (P05186 whole entry, looked up): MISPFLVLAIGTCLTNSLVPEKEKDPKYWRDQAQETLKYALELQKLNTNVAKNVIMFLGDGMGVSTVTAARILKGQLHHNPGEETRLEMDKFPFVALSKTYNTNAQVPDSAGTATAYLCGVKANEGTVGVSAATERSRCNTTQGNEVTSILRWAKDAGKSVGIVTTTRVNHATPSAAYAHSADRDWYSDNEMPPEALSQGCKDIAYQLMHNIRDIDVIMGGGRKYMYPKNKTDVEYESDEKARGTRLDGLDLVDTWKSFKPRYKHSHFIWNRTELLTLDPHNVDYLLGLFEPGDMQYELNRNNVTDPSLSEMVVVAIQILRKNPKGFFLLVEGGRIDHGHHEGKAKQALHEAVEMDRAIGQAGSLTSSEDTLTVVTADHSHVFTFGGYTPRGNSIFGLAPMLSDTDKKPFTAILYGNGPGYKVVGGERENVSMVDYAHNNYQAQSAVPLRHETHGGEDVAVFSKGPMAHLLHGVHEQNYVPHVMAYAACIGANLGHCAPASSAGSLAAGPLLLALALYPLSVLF
TNAP act hiacc: increases human TNAP activity under high phosphate acceptor concentration; P05186; purified TNAP, CDP-star luminescence, 1 M DEA, 30 min; active compounds read high; 0 = EDTA background, 1 = DMSO-only activity; activation factor at 20 µM; 200,000 tested, under 10 active; AID 1136;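 active means activation factor at least 2 at 20 µM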
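Assay system: human TNAP; Input: enzyme diluted 1/800 final; Reagent: CDP-star luminogenic substrate at 100 µM final; Timing: 30 min, room temperature; Signal: luminescence; Evaluation: TNAP activation factor scaled between EDTA and DMSO control wells.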
Insulin prom inh: TRM-6 insulin promoter activity inhibition. TRM-6 cells, insulin promoter-eGFP reporter, imaging; reporter expression induced with tamoxifen. inhibition, % at 2 µM. 130,000 compounds, 0.9% hits;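 active means inhibition above the mean plus 3 SD, with well images judged a real hit on visual review, cut at about 60% in these data, passing the limit was not always enough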
Efa HMGR inh: blocks class II HMG-CoA reductase of Enterococcus faecalis; purified E. faecalis HMGR, NADPH absorbance 340 nm kinetic; inhibition, % at 10 µM; 190,000 compounds, 0.41% hits; AID 1066;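 active means inhibition above a set limit, the median over all tested compounds plus 3 SD, cut at about 9.5% in these data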;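 further: enzyme runs in reverse so mevalonate oxidation gives rising NADPH absorbance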
TNAP inh hiacc: blocks human TNAP under high phosphate acceptor concentration; purified TNAP, CDP-star luminescence, 1 M DEA; inhibition, % at 20 µM; 200,000 compounds, 0.03% hits; AID 1135;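 active means over 50% inhibition of tissue-nonspecific alkaline phosphatase at 20 µM in the single-dose screen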
Hits are given with their value; . = inactive; ? = inconclusive; / = not tested or not shown. Compounds with a hit are over-represented: about 1.2% of the library has one in this group of screens.

SMILES	TNAP inh noacc	TNAP act hiacc	Insulin prom inh	Efa HMGR inh	TNAP inh hiacc
Cc1oc2c(c1C(=O)Nc1cccc(C(=O)O)c1)CCCC2	.	.	66	.	.
FC(F)(F)c1cc(-c2ccc(Cl)cc2)nc2ncnn12	.	.	.	.	.
COc1cc(CNC2CCCC2)cc(Br)c1OCC(=O)Nc1ccccc1C	.	.	.	.	.
Cc1ccc(C)c(S(=O)(=O)N2C(=S)NC(=O)C2C(C)C)c1 (stereo unspecified)	.	.	80	.	.
O=C1CC(=C2c3ccccc3-c3ccccc32)C(=O)N1CCN1CCN(c2ccccc2)CC1	/	/	.	/	/
O=C(CCCn1c(SCC(=O)c2ccc(O)c(O)c2)nc2ccccc2c1=O)NCC1CCCO1 (stereo unspecified)	96	.	.	.	.
O=C(O)C1C2C=CC(C2)C1C(=O)NCc1cccs1 (stereo unspecified)	.	.	/	.	.
COc1ccc(NCc2nnc(SCCN3CCCCC3)n2-c2ccc(C)cc2)cc1	.	.	/	17	.
COC(=O)c1cc(-c2ccc(Cl)cc2Cl)n[nH]1	81	.	78	.	.
Nc1c2c(nc3ccc(Br)cc13)N(Cc1ccccc1)CC2	.	.	69	.	.
Cc1ccc(S(=O)(=O)N2CCC(=O)N(C(COC(=O)Nc3ccccc3)Cc3ccccc3)CC2)cc1 (stereo unspecified)	.	.	.	.	.
O=Cc1cn[nH]c1-c1ccccc1	75	.	/	.	.
COC(=O)c1cc(=O)n(-c2ccc(F)cc2)c(=Nc2ccc(F)cc2)s1	.	.	.	11	.
Clc1ccc(-c2nnnn2-c2ccc(Cl)c(Cl)c2)cc1Cl	.	.	.	.	.
CSC[C@@H]1NC(=S)N(c2ccc(C)cc2)C1=O	.	.	.	.	.
COc1ccc(CCn2c(=O)[nH]c3cc(C(=O)N4CCN(c5ccccn5)CC4)ccc3c2=O)cc1OC	.	.	.	.	.
O=C(c1ccccc1Sc1ccccc1[N+](=O)[O-])N1CCCCC1	.	.	/	.	.
Cc1c(CN2CCC(CO)(CCOc3ccccc3)CC2)[nH]c2c(Cl)cccc12	.	.	/	.	.
Cc1nc2nc3c(c(=O)n2[nH]1)CCC3	.	.	.	.	.
Cc1cc(-c2ccc([N+](=O)[O-])cc2)nc2ccccc12	.	.	.	.	.
CC1(C)CC(=O)c2c(-c3cccs3)n[nH]c2C1	88	.	.	.	.
CCOc1ccc(NC(=O)c2ccccn2)cc1	.	.	.	.	.
O=C(c1cc2ccccc2oc1=O)N1CCN(c2ncccn2)CC1	.	.	79	.	.
CCN(CC)S(=O)(=O)c1ccc(C(=O)NCc2ccc3c(c2)OCO3)cc1	.	.	79	.	.
CCCc1cc(C(N)=O)c(NC(=O)c2ccoc2C)s1	.	.	76	.	.
SMILES	TNAP inh noacc	TNAP act hiacc	Insulin prom inh	Efa HMGR inh	TNAP inh hiacc
Cc1[nH]nc(-c2ccc(O)c(C)c2O)c1Oc1ccccc1	72	.	.	.	.
COc1ccc(C(=O)NCC(=O)OCc2csc(-c3ccccc3)n2)cc1	.	.	/	.	.
CSc1cccc(NC(=O)COc2cccc3ccccc23)c1	.	.	73	.	.
O=C(Nc1ccc2c(c1)OCCO2)N1CCOCC1	.	.	78	.	.
COC(=O)c1cccn(CC(=O)c2ccc(Cl)cc2Cl)c1=O	.	.	/	.	.
N/C(COc1cccc(Cl)c1)=N\NS(=O)(=O)c1ccccc1	.	.	.	.	.
O=C(CNCc1ccco1)Nc1ccc(N2CCCCCC2)cc1	.	.	/	11	.
O=C(Cn1nnc(-c2cccs2)n1)N1c2ccccc2Sc2ccc(C(F)(F)F)cc21	/	/	80	.	/
Fc1ccc(COc2cccc(CNCc3ccncc3)c2)cc1	.	.	/	.	.
Cc1cc(C)c(S(C)(=O)=O)c(N(C)NC(=O)c2c(F)cccc2F)n1	.	.	.	.	.
Cn1c(SCC(=O)N/N=C/c2ccc([N+](=O)[O-])s2)nnc1-c1ccc(Cl)cc1	.	.	.	.	.
COc1cccc(-n2nc(C(C)=O)c(C#N)c2-c2ccco2)c1	.	.	.	.	.
CCc1c(C)[nH]c2ccc(C)cc2c1=O	.	.	77	.	.
CCc1ccc(NC(=O)CSCc2ccc(C(=O)O)cc2)cc1	.	.	/	21	.
CCOc1ccc(NC(=O)CC2SC(=O)N(c3ccccc3)C2=O)cc1 (stereo unspecified)	.	.	/	.	.
CCc1nc2ccccc2c(NC(=O)CN2CC(C)CC(C)C2)c1C (stereo unspecified)	.	.	.	.	.
COC(=O)C1=C(C)NC(C)=C(C(=O)OC)C1C1CC=CCC1 (stereo unspecified)	.	.	/	15	.
CCCN(CCC)S(=O)(=O)c1ccc(C(=O)NCc2ccc3c(c2)OCO3)cc1	.	.	/	.	.
CC(C)OP(=O)(OC(C)C)C(C)NC(=O)Cc1ccccc1 (stereo unspecified)	.	.	82	.	.
C=CCSc1n[nH]c(-c2ccc(OC)cc2)n1	80	.	.	.	.
CC(C)(C)c1cc(C(=O)N/N=C/c2ccco2)n[nH]1	.	.	.	.	.
CC1OC23CCCCC2C(C#N)(C(=N)O3)C1(C#N)C#N (stereo unspecified)	.	.	77	.	.
O=C(Nc1nccs1)c1ccc(CSc2nnnn2-c2ccccc2)cc1	.	.	.	11	.
COc1ccc(CSCC(=O)N/N=C/c2ccccc2O)cc1	.	.	75	.	.
CC1(C)Cc2nc3sc4c(N(CCO)CCO)ncnc4c3cc2CO1	.	.	.	.	.
SMILES	TNAP inh noacc	TNAP act hiacc	Insulin prom inh	Efa HMGR inh	TNAP inh hiacc
O=C(Nc1ccc2c(c1)OCO2)c1cc(C2CC2)on1	.	.	/	.	.
CCCC(=O)Nc1ccccc1Sc1ncnc2scc(-c3ccccc3)c12	.	.	.	.	.
Cn1c(C(O)c2ccc3c(c2)OCO3)nc2ccccc21 (stereo unspecified)	.	.	77	.	.
CCC1OC23CCCCC2C(C#N)(C(=N)O3)C1(C#N)C#N (stereo unspecified)	.	.	.	.	.
Cc1cc(C)n(CC(=O)N2c3ccccc3Sc3ccc(C(F)(F)F)cc32)n1	.	.	?	.	.
CCOC(=O)C1(C)C=C(Nc2ccc(C)cc2)C(=O)N1c1ccc(C)cc1 (stereo unspecified)	.	.	70	.	.
COCc1cc(C)n(CC(=O)Nc2ccccc2OC)c(=O)c1C#N	.	.	/	.	.
CC(C)c1cc(C(=O)Nc2ccc3c(c2)OCO3)no1	.	.	80	.	.
COCc1cc(C)n(CC(=O)OC)c(=O)c1C#N	.	.	.	14	.
CS(=O)(=O)N1CCC(C(=O)Nc2ccc(OCc3ccccc3)cc2)CC1	.	.	71	.	.
CCOC(=O)c1c(NC(C)=O)sc2c(O)c(CN3CCN(CC)CC3)ccc12	.	.	86	.	.
CCC(C)(NC(=O)CNC(C)=O)C(=O)NC1CCCCC1 (stereo unspecified)	.	.	69	/	.
CC(C)Cc1cc(C(=O)N2CCC(N3CCC(C(=O)NC4CC4)CC3)CC2)n[nH]1	92	.	/	.	.
O=C(CCCOc1ccccc1)Nc1cccc([N+](=O)[O-])c1	.	.	77	.	.
CN1CCS/C1=C/C=C1\SC(=S)N(CC(=O)O)C1=O	.	.	/	.	.

Source: PubChem BioAssay (several laboratories)
